Laboratory results published in ChEMBL document CHEMBL1821697, “Design and synthesis of brain penetrant selective JNK inhibitors with improved pharmacokinetic properties for the prevention of neurodegeneration” (Bioorg Med Chem Lett, 2011).

Assays:
[1] = target: Mitogen-activated protein kinase 10 (Homo sapiens, UniProt P53779); assay: Inhibition of recombinant JNK3 using ser73 of c-jun as substrate preincubated for 15 mins measured after 60 mins by TR-FRET assay
In short: (§1)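 Recombinant JNK enzyme assay run at 10 µM ATP. IC50 values are means of at least three experiments.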

[2] = target: Mitogen-activated protein kinase 8 (Homo sapiens, UniProt P45983); assay: Inhibition of recombinant JNK1 using ser73 of c-jun as substrate preincubated for 15 mins measured after 60 mins by TR-FRET assay; in short: as §1
Chain of Mitogen-activated protein kinase 8 (P45983 whole entry): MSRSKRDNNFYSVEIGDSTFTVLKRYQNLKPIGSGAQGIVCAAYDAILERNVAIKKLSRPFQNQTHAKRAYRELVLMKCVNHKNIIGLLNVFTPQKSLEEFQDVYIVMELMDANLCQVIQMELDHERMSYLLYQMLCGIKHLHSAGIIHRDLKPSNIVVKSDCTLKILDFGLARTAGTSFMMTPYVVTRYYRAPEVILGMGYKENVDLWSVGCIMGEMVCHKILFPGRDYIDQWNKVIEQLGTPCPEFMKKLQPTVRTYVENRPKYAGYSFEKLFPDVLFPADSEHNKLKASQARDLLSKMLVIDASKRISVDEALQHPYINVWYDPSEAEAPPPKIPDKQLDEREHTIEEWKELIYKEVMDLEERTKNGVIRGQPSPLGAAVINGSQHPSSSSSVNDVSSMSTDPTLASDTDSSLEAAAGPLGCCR

[3] = target: Mitogen-activated protein kinase 9 (Homo sapiens, UniProt P45984); assay: Inhibition of recombinant JNK2 using ser73 of c-jun as substrate preincubated for 15 mins measured after 60 mins by TR-FRET assay; in short: as §1
Chain of Mitogen-activated protein kinase 9 (P45984 whole entry): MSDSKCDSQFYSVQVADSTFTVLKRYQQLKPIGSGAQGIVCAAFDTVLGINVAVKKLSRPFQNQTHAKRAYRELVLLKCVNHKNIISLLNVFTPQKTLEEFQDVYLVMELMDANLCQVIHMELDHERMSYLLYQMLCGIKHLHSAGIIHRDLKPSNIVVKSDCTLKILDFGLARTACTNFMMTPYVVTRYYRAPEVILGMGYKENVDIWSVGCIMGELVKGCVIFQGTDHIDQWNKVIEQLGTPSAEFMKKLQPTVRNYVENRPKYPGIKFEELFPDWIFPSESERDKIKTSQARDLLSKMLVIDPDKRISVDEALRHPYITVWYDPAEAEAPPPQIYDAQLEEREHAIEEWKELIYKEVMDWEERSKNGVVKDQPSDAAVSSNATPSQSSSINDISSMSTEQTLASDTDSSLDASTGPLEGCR

[4] = Oxidative metabolic stability in mouse liver microsomes assessed as compound remaining at 1 uM after 30 mins; format: ADME, Microsome; settings: read-out: Stability
In short: (§2)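 Test compound was incubated with mouse, rat or human liver microsomes for 30 min. The read-out is percent of parent compound remaining.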

[5] = Oxidative metabolic stability in rat liver microsomes assessed as compound remaining at 1 uM after 30 mins; format: ADME, Microsome; settings: read-out: Stability; in short: as §2
[6] = Oxidative metabolic stability in human liver microsomes assessed as compound remaining at 1 uM after 30 mins; format: ADME, Microsome; settings: read-out: Stability; in short: as §2
[7] = target: Mitogen-activated protein kinase 14 (Homo sapiens, UniProt Q16539); assay: Inhibition of recombinant p38alpha Thr69/71 of ATF-2 as substrate preincubated for 15 mins measured after 60 mins by TR-FRET assay
Chain of Mitogen-activated protein kinase 14 (Q16539 whole entry): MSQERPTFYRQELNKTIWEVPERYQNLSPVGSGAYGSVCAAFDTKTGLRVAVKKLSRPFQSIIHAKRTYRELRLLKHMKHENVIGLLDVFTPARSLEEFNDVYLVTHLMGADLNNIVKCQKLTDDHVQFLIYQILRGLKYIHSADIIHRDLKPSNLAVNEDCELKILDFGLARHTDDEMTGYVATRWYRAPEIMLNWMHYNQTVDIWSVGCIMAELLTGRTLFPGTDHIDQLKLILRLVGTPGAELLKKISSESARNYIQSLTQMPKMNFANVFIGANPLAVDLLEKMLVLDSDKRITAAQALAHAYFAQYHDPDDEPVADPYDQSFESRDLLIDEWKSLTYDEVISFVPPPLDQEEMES

[8] = target: Mitogen-activated protein kinase 1 (Homo sapiens, UniProt P28482); assay: Inhibition of recombinant ERK2 using Ser383 of Elk-1 as substrate preincubated for 15 mins measured after 60 mins by TR-FRET assay
Chain of Mitogen-activated protein kinase 1 (P28482 whole entry): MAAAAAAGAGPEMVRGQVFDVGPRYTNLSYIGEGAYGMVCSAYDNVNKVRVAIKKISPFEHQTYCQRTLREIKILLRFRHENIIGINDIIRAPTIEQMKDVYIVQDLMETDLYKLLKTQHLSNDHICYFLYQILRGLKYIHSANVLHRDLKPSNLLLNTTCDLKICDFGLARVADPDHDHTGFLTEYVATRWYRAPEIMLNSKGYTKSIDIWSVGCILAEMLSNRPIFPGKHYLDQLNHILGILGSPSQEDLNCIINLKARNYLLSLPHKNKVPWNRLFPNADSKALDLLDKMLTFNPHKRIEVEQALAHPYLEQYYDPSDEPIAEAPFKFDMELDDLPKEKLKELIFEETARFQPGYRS

[9] = Apparent permeability from apical to basolateral side of MDCK2 cells at 5 uM after 120 mins by LC/MS/MS method; format: ADME, cell-based, Canis lupus familiaris, MDCK-II; settings: dog, MDCK
MDR1 = assay: Efflux ratio of permeability across MDCK2 expressing MDR1 at 5 uM after 120 mins by LC/MS/MS method; format: ADME, Canis lupus familiaris, MDCK-II; settings: dog, MDCK-MDR1
[10] = Solubility of the compound in Hank's buffered salt solution at 20 mM at pH 7.4 after 1 hr; format: physicochemical
[11] = AUC in mouse brain at 1 mg/kg, iv; format: ADME, organism-based; design: dose 1 mg/kg, route intravenous
In short: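 Mice were dosed intravenously at 1 mg/kg. Brain exposure was expressed as AUC (ng h/mL) alongside the brain/plasma ratio.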

[12] = Ratio of drug level in brain to plasma in mouse at 1 mg/kg, iv; format: ADME, organism-based; design: dose 1 mg/kg, route intravenous; settings: read-out: BPR
In short: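 Single intravenous dose of 1 mg/kg in mice. Brain exposure was reported as brain AUC (ng h/mL), together with the brain-to-plasma ratio.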

[13] = Half life in rat at 1 mg/kg, iv; format: ADME, organism-based; design: dose 1 mg/kg, route intravenous; settings: in vivo
In short: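 Rats were given a single intravenous dose of 1 mg/kg. Half-life is reported in min, together with clearance (mL/h/kg).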

Rattus norvegicus [14] = assay: AUC in rat at 2 mg/kg, po; format: ADME, organism-based, Plasma; design: dose 2 mg/kg, route oral; settings: in vivo
In short: (§3)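 Rats received an oral dose of 2 mg/kg. Plasma AUC is reported in nmol h/mL. Oral bioavailability (F%) was calculated against a 1 mg/kg intravenous dose.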

Rattus norvegicus [15] = assay: Oral bioavailability in rat at 2 mg/kg; format: ADME, organism-based; settings: in vivo; in short: as §3

Chain of Mitogen-activated protein kinase 10 (P53779 whole entry): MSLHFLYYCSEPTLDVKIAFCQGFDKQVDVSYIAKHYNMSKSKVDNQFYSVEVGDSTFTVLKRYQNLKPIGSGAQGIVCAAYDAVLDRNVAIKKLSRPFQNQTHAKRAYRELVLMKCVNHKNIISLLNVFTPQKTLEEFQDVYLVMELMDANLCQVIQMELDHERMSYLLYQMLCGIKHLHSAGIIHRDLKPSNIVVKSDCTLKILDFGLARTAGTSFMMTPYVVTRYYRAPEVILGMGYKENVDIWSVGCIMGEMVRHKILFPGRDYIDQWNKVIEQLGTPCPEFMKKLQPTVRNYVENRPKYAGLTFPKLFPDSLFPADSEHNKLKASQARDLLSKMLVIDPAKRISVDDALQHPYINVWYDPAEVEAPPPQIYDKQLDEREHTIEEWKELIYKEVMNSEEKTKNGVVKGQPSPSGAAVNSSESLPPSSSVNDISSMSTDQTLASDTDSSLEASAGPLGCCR

SMILES | IC50 [1] [nM] | IC50 [2] [nM] | IC50 [3] [nM] | remaining at 0.5 h, 1 µM [4] [%] | remaining at 0.5 h, 1 µM [5] [%] | remaining at 0.5 h, 1 µM [6] [%] | IC50 [7] [nM] | IC50 [8] [nM] | Papp A→B at 2 h, 5 µM [9] [×10⁻⁶ cm/s] | efflux ratio at 2 h, 5 µM (MDR1) | solubility at 1 h, 20000 µM [10] [µM] | AUC [11] [ng·h/mL] | Kp [12] | half-life [13] [min] | AUC (Rattus norvegicus [14]) [ng·h/mL] | F (Rattus norvegicus [15]) [%]
N#Cc1ccc2c(ccc(=O)n2CC(=O)Nc2scc(Br)c2-c2ncn[nH]2)c1 | 2 | 1 | 10 | 60 | 46 | 69 | > 50000 | > 50000 | 3.43 | 4.18 | – | – | – | – | – | –
N#Cc1csc(NC(=O)CN2C(=O)CCc3ccccc32)c1-c1ncn[nH]1 | – | – | – | – | 0 | – | – | – | – | – | 95 | – | – | – | – | –
O=C(Cc1cccc2cnccc12)Nc1scc(Cl)c1-c1ncn[nH]1 | – | – | – | – | 9 | – | – | – | – | – | 25 | 88 | 0.4 | – | – | –
O=C(Cn1c(=O)ccc2cc(F)c(F)cc21)Nc1scc(Br)c1-c1ncn[nH]1 | 5 | 3 | 15 | 14 | 9 | 38 | > 50000 | > 50000 | 8.31 | 0.68 | – | 160 | 1.4 | 2.3 | 571 | 40
O=C(CN1C(=O)CCc2ncccc21)Nc1scc(Br)c1-c1ncn[nH]1 | 14 | 9 | 32 | 55 | 50 | 83 | > 50000 | > 500 | 36.8 | 1.8 | – | 35 | 0.24 | 2.5 | 2720 | 91
O=C(Cn1c(=O)ccc2ccc(C(F)(F)F)cc21)Nc1scc(Br)c1-c1ncn[nH]1 | 9 | 6 | 21 | 29 | 25 | 44 | – | – | – | – | – | – | – | – | – | –
N#Cc1csc(NC(=O)CN2C(=O)CCc3ncccc32)c1-c1nc[nH]n1 | 6 | 5 | 18 | 84 | 81 | 80 | – | – | – | – | – | – | – | – | – | –
O=C(CN1C(=O)CCc2ncccc21)Nc1scc(Br)c1-c1nccs1 | 15 | 13 | 145 | 0 | 0 | 3 | – | – | – | – | – | – | – | – | – | –
Cn1cnc(-c2c(Br)csc2NC(=O)CN2C(=O)CCc3ncccc32)n1 | 3 | 1 | 13 | 33 | 37 | 46 | – | – | – | – | – | – | – | – | – | –
O=C(Cn1c(=O)ccn2nc(C(F)(F)F)cc12)Nc1scc(Br)c1-c1ncn[nH]1 | 14 | 3 | 36 | 3 | 42 | 48 | – | – | – | – | – | – | – | – | – | –
O=C(Cc1cccc2ncc(C(F)(F)F)cc12)Nc1scc(Br)c1-c1nc[nH]n1 | 52 | 21 | 164 | 3 | 20 | 37 | – | – | – | – | – | – | – | – | – | –
O=C(Cc1ccc(C(F)(F)F)c2ncccc12)Nc1scc(Cl)c1-c1ncn[nH]1 | 183 | 81 | 24 | 3 | 1 | 32 | – | – | – | – | – | – | – | – | – | –
O=C(Cn1c(=O)ccc2cnccc21)Nc1scc(Br)c1-c1ncn[nH]1 | 7 | 4 | 8 | 51 | 60 | 85 | – | – | – | – | – | – | – | – | – | –
O=C(Cn1c(=O)ccc2nc(C(F)(F)F)ccc21)Nc1scc(Br)c1-c1ncn[nH]1 | 14 | 8 | 38 | 35 | 2 | 64 | – | – | – | – | – | – | – | – | – | –
